Measured values from ChEMBL document CHEMBL1687714, “Genetic analysis of fenhexamid-resistant field isolates of the phytopathogenic fungus Botrytis cinerea” (Antimicrob Agents Chemother, 2008).
≈ marks a conversion by molar mass, not a printed value. Calls of active or inactive are those of the source. The rule behind the calls is not given here.

What was measured:
Assay type in all cases: functional, organism-based
[1] = test system: Botrytis cinerea; assay: Antifungal activity against moderately to slightly fenhexamid-resistant Botrytis cinerea 365 assessed as inhibition of mycelium growth measured over 5 days; conditions: Botrytis cinerea, 365, 120 h
[2] = test system: Botrytis cinerea; assay: Antifungal activity against fenhexamid-senistive Botrytis cinerea B05.10 assessed as inhibition of germ tube elongation after 24 hrs; conditions: B05.10, 24 h
[3] = test system: Botrytis cinerea; assay: Antifungal activity against moderately to slightly fenhexamid-resistant Botrytis cinerea 453a assessed as inhibition of mycelium growth measured over 5 days; conditions: 120 h
[4] = test system: Botrytis cinerea; assay: Antifungal activity against highly fenhexamid-resistant Botrytis cinerea 1837 assessed as inhibition of mycelium growth measured over 5 days; conditions: Botrytis cinerea, 1837, 120 h
[5] = test system: Botrytis cinerea; assay: Antifungal activity against highly fenhexamid-resistant Botrytis cinerea 533 assessed as inhibition of mycelium growth measured over 5 days; conditions: Botrytis cinerea, 533, 120 h
[6] = test system: Botrytis cinerea; assay: Antifungal activity against fenhexamid-senistive Botrytis cinerea SAS405 assessed as inhibition of germ tube elongation after 24 hrs; conditions: SAS405, 24 h
[7] = test system: Botrytis cinerea; assay: Antifungal activity against highly fenhexamid-resistant Botrytis cinerea 118 assessed as inhibition of mycelium growth measured over 5 days; conditions: Botrytis cinerea, 118, 120 h
[8] = test system: Botrytis cinerea; assay: Antifungal activity against moderately to slightly fenhexamid-resistant Botrytis cinerea 202 assessed as inhibition of germ tube elongation after 24 hrs; conditions: Botrytis cinerea, 202, 24 h
[9] = test system: Botrytis cinerea; assay: Antifungal activity against moderately to slightly fenhexamid-resistant Botrytis cinerea 05-ABA assessed as inhibition of mycelium growth measured over 5 days; conditions: 120 h
[10] = test system: Botrytis cinerea; assay: Antifungal activity against highly fenhexamid-resistant Botrytis cinerea 05-221 assessed as inhibition of germ tube elongation after 24 hrs; conditions: 05-221, 24 h
[11] = test system: Botrytis cinerea; assay: Antifungal activity against highly fenhexamid-resistant Botrytis cinerea 179 assessed as inhibition of mycelium growth measured over 5 days; conditions: Botrytis cinerea, 179, 120 h
[12] = test system: Botrytis cinerea; assay: Antifungal activity against Botrytis cinerea 286 harboring TELerg S336C mutant at 2 ug/ml relative to wild-type
Summary of the method: (§1)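 In the dominance test, the recipient strains 453b and 286 were transformed with different erg27 alleles. Spores of the transformants were grown on YSS medium containing fenhexamid at different concentrations and 50 µg ml–1 hygromycin B. Parental strains were grown without hygromycin. Growth was scored after 7 days at 21°C.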

[13] = test system: Botrytis cinerea; assay: Antifungal activity against Botrytis cinerea 286 harboring TELerg S336C mutant at 10 ug/ml relative to wild-type; summary of the method: as §1
[14] = test system: Botrytis cinerea; assay: Antifungal activity against highly fenhexamid-resistant Botrytis cinerea 05-221 assessed as inhibition of mycelium growth measured over 5 days; conditions: 05-221, 120 h
[15] = test system: Botrytis cinerea; assay: Antifungal activity against HydR3 deficient Botrytis cinerea 453 harboring TELerg N369D mutant at 2 ug/ml relative to wild-type; summary of the method: as §1
[16] = test system: Botrytis cinerea; assay: Antifungal activity against moderately to slightly fenhexamid-resistant Botrytis cinerea 454 assessed as inhibition of mycelium growth measured over 5 days; conditions: Botrytis cinerea, 454, 120 h
[17] = test system: Botrytis cinerea; assay: Antifungal activity against HydR3 deficient Botrytis cinerea 453 harboring TELerg F412I mutant at 5 ug/ml relative to wild-type; summary of the method: as §1
[18] = test system: Botrytis cinerea; assay: Antifungal activity against moderately to slightly fenhexamid-resistant Botrytis cinerea 221 assessed as inhibition of germ tube elongation after 24 hrs; conditions: Botrytis cinerea, 221, 24 h
[19] = test system: Botrytis cinerea; assay: Antifungal activity against highly fenhexamid-resistant Botrytis cinerea 379b assessed as inhibition of mycelium growth measured over 5 days; conditions: 120 h
[20] = test system: Botrytis cinerea; assay: Antifungal activity against highly fenhexamid-resistant Botrytis cinerea 312 assessed as inhibition of germ tube elongation after 24 hrs; conditions: Botrytis cinerea, 312, 24 h
[21] = test system: Botrytis cinerea; assay: Antifungal activity against highly fenhexamid-resistant Botrytis cinerea 506a assessed as inhibition of mycelium growth measured over 5 days; conditions: 120 h
[22] = test system: Botrytis cinerea; assay: Antifungal activity against moderately to slightly fenhexamid-resistant Botrytis cinerea 05-ABA assessed as inhibition of germ tube elongation after 24 hrs
[23] = test system: Botrytis cinerea; assay: Antifungal activity against highly fenhexamid-resistant Botrytis cinerea 520b assessed as inhibition of germ tube elongation after 24 hrs
[24] = test system: Botrytis cinerea; assay: Antifungal activity against moderately to slightly fenhexamid-resistant Botrytis cinerea 454 assessed as inhibition of germ tube elongation after 24 hrs; conditions: Botrytis cinerea, 454, 24 h
[25] = test system: Botrytis cinerea; assay: Antifungal activity against highly fenhexamid-resistant Botrytis cinerea MK3-9 assessed as inhibition of germ tube elongation after 24 hrs; conditions: MK3-9, 24 h
[26] = test system: Botrytis cinerea; assay: Antifungal activity against moderately to slightly fenhexamid-resistant Botrytis cinerea 05-1.27 assessed as inhibition of germ tube elongation after 24 hrs; conditions: 05-1.27, 24 h
[27] = test system: Botrytis cinerea; assay: Antifungal activity against highly fenhexamid-resistant Botrytis cinerea MK3-36 assessed as inhibition of germ tube elongation after 24 hrs; conditions: MK3-36, 24 h
[28] = test system: Botrytis cinerea; assay: Antifungal activity against HydR3 deficient Botrytis cinerea 453 harboring TELerg F412I mutant at 10 ug/ml relative to wild-type; summary of the method: as §1
[29] = test system: Botrytis cinerea; assay: Antifungal activity against highly fenhexamid-resistant Botrytis cinerea 440a assessed as inhibition of mycelium growth measured over 5 days; conditions: 120 h
[30] = test system: Botrytis cinerea; assay: Antifungal activity against highly fenhexamid-resistant Botrytis cinerea 05-PV Reims assessed as inhibition of germ tube elongation after 24 hrs
[31] = test system: Botrytis cinerea; assay: Antifungal activity against highly fenhexamid-resistant Botrytis cinerea 379b assessed as inhibition of germ tube elongation after 24 hrs
[32] = test system: Botrytis cinerea; assay: Antifungal activity against highly fenhexamid-resistant Botrytis cinerea 179 assessed as inhibition of germ tube elongation after 24 hrs; conditions: Botrytis cinerea, 179, 24 h
[33] = test system: Botrytis cinerea; assay: Antifungal activity against Botrytis cinerea 286 harboring TELerg S336C mutant at 5 ug/ml relative to wild-type; summary of the method: as §1
[34] = test system: Botrytis cinerea; assay: Antifungal activity against Botrytis cinerea 286 harboring TELerg S336C mutant at 1 ug/ml relative to wild-type; summary of the method: as §1
[35] = test system: Botrytis cinerea; assay: Antifungal activity against fenhexamid-senistive Botrytis cinerea SAS405 assessed as inhibition of mycelium growth measured over 5 days; conditions: SAS405, 120 h
[36] = test system: Botrytis cinerea; assay: Antifungal activity against highly fenhexamid-resistant Botrytis cinerea 118 assessed as inhibition of germ tube elongation after 24 hrs; conditions: Botrytis cinerea, 118, 24 h
[37] = test system: Botrytis cinerea; assay: Antifungal activity against HydR3 deficient Botrytis cinerea 453 harboring TELerg N369D mutant at 1 ug/ml relative to wild-type; summary of the method: as §1
[38] = test system: Botrytis cinerea; assay: Antifungal activity against Botrytis cinerea 223b expressing erg27 HydR3+ alleles assessed as appearance of dense mycelium up to 20 ug/ml
Summary of the method: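 Spores of parental strains were spread on YSS (synthetic complete) medium containing fenhexamid at several concentrations, without hygromycin B. Growth was scored after 7 days at 21°C.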

[39] = test system: Botrytis cinerea; assay: Antifungal activity against highly fenhexamid-resistant Botrytis cinerea 379a assessed as inhibition of mycelium growth measured over 5 days; conditions: 120 h
[40] = test system: Botrytis cinerea; assay: Antifungal activity against moderately to slightly fenhexamid-resistant Botrytis cinerea 452 assessed as inhibition of mycelium growth measured over 5 days; conditions: Botrytis cinerea, 452, 120 h
[41] = test system: Botrytis cinerea; assay: Antifungal activity against highly fenhexamid-resistant Botrytis cinerea 506b assessed as inhibition of germ tube elongation after 24 hrs
[42] = test system: Botrytis cinerea; assay: Antifungal activity against moderately to slightly fenhexamid-resistant Botrytis cinerea 286 assessed as inhibition of mycelium growth measured over 5 days; conditions: Botrytis cinerea, 286, 120 h

CC1(C(=O)Nc2ccc(O)c(Cl)c2Cl)CCCCC1 [FENHEXAMID]
EC50 [1]: 0.3 µg/mL (≈ 0.993 µM) | EC50 [2]: < 0.1 µg/mL | EC50 [3]: 2 µg/mL (≈ 6.62 µM) | EC50 [4]: > 10 µg/mL | EC50 [5]: 10 µg/mL (≈ 33.1 µM) | EC50 [6]: < 0.1 µg/mL | EC50 [7]: > 10 µg/mL | EC50 [8]: 2 µg/mL (≈ 6.62 µM) | EC50 [9]: 0.2 µg/mL (≈ 0.662 µM) | EC50 [10]: > 10 µg/mL | EC50 [11]: > 10 µg/mL | Activity [12]: inactive | Activity [13]: inactive | EC50 [14]: 7 µg/mL (≈ 23.2 µM) | Activity [15]: inactive | EC50 [16]: < 0.3 µg/mL | Activity [17]: inactive | EC50 [18]: 0.5 µg/mL (≈ 1.65 µM) | EC50 [19]: > 10 µg/mL | EC50 [20]: > 10 µg/mL | EC50 [21]: > 10 µg/mL | EC50 [22]: 0.8 µg/mL (≈ 2.65 µM) | EC50 [23]: 8 µg/mL (≈ 26.5 µM) | EC50 [24]: 0.5 µg/mL (≈ 1.65 µM) | EC50 [25]: > 5 µg/mL | EC50 [26]: 2.5 µg/mL (≈ 8.27 µM) | EC50 [27]: > 5 µg/mL | Activity [28]: inactive | EC50 [29]: > 10 µg/mL | EC50 [30]: > 10 µg/mL | EC50 [31]: > 10 µg/mL | EC50 [32]: > 10 µg/mL | Activity [33]: inactive | Activity [34]: inactive | EC50 [35]: < 0.1 µg/mL | EC50 [36]: > 10 µg/mL | Activity [37]: inactive | Activity [38]: inactive | EC50 [39]: > 10 µg/mL | EC50 [40]: 1.5 µg/mL (≈ 4.96 µM) | EC50 [41]: > 10 µg/mL | EC50 [42]: 1.5 µg/mL (≈ 4.96 µM)
